Bioassay records: PubChem BioAssay, several laboratories
Hits are enriched below; roughly 4.1% of the tested compounds scored in any of these assays.
ATG4B inhibitor: inhibitors of human ATG4B cysteine protease; ATG4B cleavage of LC3-PLA2, NBD-HPC fluorescence, 1 h; inhibition, % at 8.33 µM; Q9Y4P1; AID 504462; 340,000 compounds, 0.51% hits; in the data active means inhibition above about 40%
MC4R antagonist: human MC4R antagonism in cAMP assay; inhibition, % at 6.5 µM; MC4R-expressing cells, MTII-stimulated cAMP, LANCE TR-FRET; P32245; 360,000 compounds, 0.48% hits;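 active means inhibition above its plate's cutoff, the mean of tested wells on that plate plus 3 SD, cut at about 29% in these data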
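Material: human MC4R-expressing U2OS cells. Probe or stimulus: Melanotan II challenge. Dosing: 6.5 µM single dose. Times: 30-min compound, 1-h challenge, 1-h detection, room temperature. Technique: TR-FRET with Eu-cAMP and labeled anti-cAMP, 671 nm. Replication: singlicate.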
SMARCA2 activ: activators of SMARCA2 function; MG213 cells, MMTV-luciferase reporter, dexamethasone, overnight; activation, % at 9.1 µM; 370,000 compounds, 1% hits; in the data active means activation above about 7.8%
MPTP block: inhibitors of mitochondrial permeability transition pore; isolated mouse mitochondria, Ca2+ swelling absorbance, 30 min; inhibition, % at 10 µM; 360,000 compounds, 1.4% hits; AID 602449;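 active means inhibition of 50% or more, scaled per plate between neutral and stimulator controls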
MC4R barr agon: agonists of human melanocortin 4 receptor (MC4R) beta-arrestin | U2OS MC4R beta-arrestin complementation, luminescence; percent of melanotan II response, DMSO zero | activation, % at 8.9 µM | 360,000 compounds, 0.98% hits;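 active means activation above a per-plate cutoff, the mean activation of sample wells on that plate plus 3 SD, cut at about 8% in these data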
MC4R barr conf: human MC4R beta-arrestin agonism confirmation; shares compounds with MC4R barr agon; U2OS MC4R beta-arrestin recruitment, luminescence; scaled DMSO 0%, Melanotan II 100%; activation, % at 8.9 µM; 2,400 compounds, 31% hits; AID 602192;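 active means mean activation across replicates above the hit cutoff set in the earlier primary screen, cut at about 8% in these data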
MOR DOR agonist: counter-screen for MC4R agonists: agonists of mu-delta opioid heterodimer. 2,400 compounds, 5.8% hits. U2OS PathHunter beta-arrestin, beta-gal luminescence; percent of deltorphin B response, DMSO zero. activation, % at 9.2 µM. shares compounds with MC4R barr agon;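 active means mean activation across replicates exceeds the hit threshold derived in the earlier primary screen, cut at about 18% in these data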
Target sequence (P35372 whole entry, looked up): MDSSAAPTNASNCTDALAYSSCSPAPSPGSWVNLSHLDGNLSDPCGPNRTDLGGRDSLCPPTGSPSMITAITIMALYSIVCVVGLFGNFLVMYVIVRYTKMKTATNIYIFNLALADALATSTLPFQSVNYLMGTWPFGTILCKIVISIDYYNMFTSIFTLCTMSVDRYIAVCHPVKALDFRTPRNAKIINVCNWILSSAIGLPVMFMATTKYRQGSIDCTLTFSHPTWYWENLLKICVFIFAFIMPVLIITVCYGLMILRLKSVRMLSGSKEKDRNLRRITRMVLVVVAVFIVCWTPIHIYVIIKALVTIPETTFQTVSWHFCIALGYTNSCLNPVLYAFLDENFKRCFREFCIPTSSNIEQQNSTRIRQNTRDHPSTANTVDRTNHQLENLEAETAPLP
Target sequence (P41143 whole entry, looked up): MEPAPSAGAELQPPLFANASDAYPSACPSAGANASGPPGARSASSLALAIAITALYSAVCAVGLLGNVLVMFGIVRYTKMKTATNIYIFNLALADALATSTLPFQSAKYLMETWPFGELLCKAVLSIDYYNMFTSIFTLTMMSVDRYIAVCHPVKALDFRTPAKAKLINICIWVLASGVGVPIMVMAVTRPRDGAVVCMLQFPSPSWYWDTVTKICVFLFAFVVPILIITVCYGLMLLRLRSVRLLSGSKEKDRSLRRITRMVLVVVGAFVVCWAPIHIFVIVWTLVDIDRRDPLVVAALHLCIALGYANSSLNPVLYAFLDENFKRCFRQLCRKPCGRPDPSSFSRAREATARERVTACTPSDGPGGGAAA
Large screens that a line does not name were inactive (follow-up assays come after a bar, where shown).

FC(F)(F)c1cccnc1Oc1ccc(C2=NCCS2)cc1	MC4R barr agon 42 | MC4R barr conf 24 | MOR DOR agonist inactive
CC1=C[C@]2(C[N+](Cc3ccccc3)=C(N)N2)n2c(=O)n(-c3ccccc3)c(=O)n2C1	none (no result: ATG4B inhibitor, MC4R antagonist, MPTP block, MC4R barr agon)
CCOC(=O)C1=C[C@@H](C(C)C)N(S(=O)(=O)c2ccc(C)cc2)[C@H]1c1ccc(C(F)(F)F)cc1	none (no result: ATG4B inhibitor, MC4R antagonist, MC4R barr agon)
COc1cc(NC(=O)c2ccc3c(c2)OCO3)c2ncccc2c1	MC4R barr agon 10.5 | MC4R barr conf inactive | MOR DOR agonist inactive
O=C(Nc1ccc(OC(F)(F)C(F)F)c(NC(=O)c2ccc(F)cc2)c1)c1ccc(F)cc1	MC4R barr agon 12 | MC4R barr conf inactive | MOR DOR agonist inactive
O=C(CN1CCN(c2ccccc2)CC1)Nc1ccc(Oc2ccccc2)cc1	MC4R barr agon 19 | MC4R barr conf inactive | MOR DOR agonist inactive
Cc1ccc(NC(=O)c2sc(N)nc2-c2ccc([N+](=O)[O-])cc2)cc1C	MC4R barr agon 11 | MC4R barr conf inactive | MOR DOR agonist inactive
O=C(COc1ccc2ccccc2c1Br)Nc1ncn[nH]1	MC4R barr agon 13 (no result: SMARCA2 activ) | MC4R barr conf inactive | MOR DOR agonist inactive
CSc1ccccc1OCc1cc(C(=O)NC2CCc3ccccc32)no1 (centres undefined)	MC4R barr agon 64 | MC4R barr conf 9.5 | MOR DOR agonist inactive
COCC(=O)N(C)[C@H]1C[C@H]2c3[nH]c4c(-c5ccc6c(c5)OCO6)cccc4c3CCN2C(=O)[C@H]1[C@H](C)O	none (no result: ATG4B inhibitor, MC4R antagonist, MPTP block, MC4R barr agon)
CC1(C)Oc2ccc3ccc(=O)oc3c2/C(=C/Nc2ccccc2)C1=O	MC4R barr agon 9.8 | MC4R barr conf inactive | MOR DOR agonist inactive
CCOc1ccc(NC(=S)NC(=O)/C=C/c2ccc(C)cc2)c([N+](=O)[O-])c1	MC4R barr agon 38 | MC4R barr conf 17 | MOR DOR agonist inactive
O=C(Nc1ccc(F)cc1)c1cc(-c2ccncc2)nc2c(Cl)cccc12	MC4R barr agon 12 | MC4R barr conf inactive | MOR DOR agonist inactive
Clc1ccccc1/C=N/NC1=Nc2cccc3cccc1c23	MC4R barr agon 18 | MC4R barr conf 25 | MOR DOR agonist inactive
CC(C)N1Cc2nnn(Cc3ccc(F)cc3)c2-c2cc(F)ccc2S1(=O)=O	none (no result: ATG4B inhibitor, MC4R antagonist, MPTP block, MC4R barr agon)
CC(=O)N1CCc2c1cccc2S(=O)(=O)NC(CC(C)C)C(=O)Nc1ccc(Cl)c(Cl)c1 (centres undefined)	none (no result: ATG4B inhibitor, MC4R antagonist, MPTP block, MC4R barr agon)
COc1ccc(/C(N)=N/OC(=O)c2cccc([N+](=O)[O-])c2C)cc1OC	none (no result: SMARCA2 activ)
COc1cccc(/C=C2\CC3(OC(=O)c4cccc(F)c4)CCCN2C3)c1 (centres undefined)	none (no result: ATG4B inhibitor, MC4R antagonist, MPTP block, MC4R barr agon)
CCn1c(O)c(/C=N/N=C/c2ccc(OC)cc2)c2cc(C3=NNC(=O)CC3)ccc21	MC4R barr agon 18 | MC4R barr conf inactive | MOR DOR agonist inactive
CC(C)C[C@H](CO)N(Cc1ccccc1)S(=O)(=O)N(Cc1ccccc1)[C@@H](CO)CC(C)C	none
COc1ccc(C[N+]2=C(N)NC3=C4CCCCC4n4c(=O)n(-c5ccccc5)c(=O)n4C3C2)c(OC)c1 (centres undefined)	none (no result: ATG4B inhibitor, MC4R antagonist, MPTP block, MC4R barr agon)
Cc1cccc(C(=O)Nc2sc3c(c2C#N)CCCCC3)c1	MC4R barr agon 17 | MC4R barr conf inactive | MOR DOR agonist inactive
CC(/C=C1\SC(=S)N(CCC(=O)Nc2ccc(O)cc2)C1=O)=C\c1ccccc1	MC4R barr agon 22 | MC4R barr conf 13 | MOR DOR agonist inactive
O=c1c2cc(Cl)ccc2[nH]c(=S)n1Cc1cccs1	MC4R barr agon 10 | MC4R barr conf inactive | MOR DOR agonist inactive
Cc1cc(C)cc(OCC(=O)Nc2ccccc2N2CCCCC2)c1	none
CN(CCO)c1cccc2c1S(=O)(=O)N(Cc1cn(Cc3cccc(F)c3)nn1)Cc1ccccc1O2	none (no result: ATG4B inhibitor, MC4R antagonist, MPTP block, MC4R barr agon)
O=C(COC(=O)c1cc2ccccc2cc1O)Nc1ccccc1F	MC4R barr agon 13 | MC4R barr conf inactive | MOR DOR agonist inactive
c1ccc(OCCCn2nnc(-c3ccc(N4CCOCC4)cc3)n2)cc1	MC4R barr agon 17.4 | MC4R barr conf inactive | MOR DOR agonist inactive
CCOC(=O)N1CCC(N2C(=O)c3ccc(C(=O)Nc4cccc(OC)c4)cc3C2=O)CC1	MC4R barr agon 12.1 | MC4R barr conf inactive | MOR DOR agonist inactive
COc1ccc(-c2cc(C(=O)N(C3CCCCC3)C3CCCCC3)no2)cc1	none (no result: ATG4B inhibitor, MC4R antagonist, MPTP block, MC4R barr agon)
Cc1cc(C(=O)Nc2sc3c(c2C#N)CCC(C(C)(C)C)C3)no1 (centres undefined)	MC4R barr agon 9.9 | MC4R barr conf inactive | MOR DOR agonist inactive
O=C(Nc1cnn(Cc2ccc(Cl)cc2Cl)c1)c1cc(-c2cccs2)on1	MC4R barr agon 21 | MC4R barr conf inactive | MOR DOR agonist inactive
CCOC(=O)c1cccc(NC(=O)CN(C)S(=O)(=O)c2ccc(Br)s2)c1	none (no result: ATG4B inhibitor, MC4R antagonist, MPTP block, MC4R barr agon)
C=CCn1c(SCC(=O)C(C)(C)C)nnc1-c1ccc(Cl)cc1	none (no result: ATG4B inhibitor, MC4R antagonist, MPTP block, MC4R barr agon)
C[C@@H]1CCN(C2CC2)S(=O)(=O)c2ccc(N3CCC[C@H]3C)cc2O1	none (no result: ATG4B inhibitor, MC4R antagonist, MPTP block, MC4R barr agon)
O=C(COC(=O)/C=C/c1cccs1)Nc1ccc2ccccc2c1	MC4R barr agon 16 | MC4R barr conf inactive | MOR DOR agonist inactive
CC(c1ccccc1)c1nnc(NC(=O)c2ccc3c(c2)OCO3)s1 (centres undefined)	MC4R barr agon 15.1 | MC4R barr conf inactive | MOR DOR agonist inactive
C[C@@H]1ON(C)[C@H]2C[C@H]3c4cc(Br)ccc4CCN3C[C@@H]12	none (no result: ATG4B inhibitor, MC4R antagonist, MPTP block, MC4R barr agon)
COc1cc(CN2CCN(c3cccc(C)c3C)CC2)cc(Br)c1O	MC4R barr agon 11.7 | MC4R barr conf inactive | MOR DOR agonist inactive
COc1cccc(/C=C2/SC(=S)N(CCCC(=O)Nc3ccc(O)cc3)C2=O)c1	MC4R barr agon 9.9 | MC4R barr conf 20 | MOR DOR agonist inactive
CCCCC(=O)Nc1sc2c(c1C(=O)OCC)CCC(C=O)=C2Cl	MC4R barr agon 10 (no result: ATG4B inhibitor, SMARCA2 activ) | MC4R barr conf inactive | MOR DOR agonist inactive
O=C1/C(=C\c2ccc(O)c(O)c2)SC(=S)N1Cc1ccccc1	none
COc1ccc(C(C)=O)cc1COC(=O)c1cc2ccccc2cc1O	MC4R barr agon 11 | MC4R barr conf inactive | MOR DOR agonist inactive
NC(=O)c1ccsc1NC(=O)COC(=O)/C=C/c1ccc([N+](=O)[O-])cc1	none
C[C@H]1Cn2nncc2Cn2c3ccccc3c(=O)n21	none (no result: ATG4B inhibitor, MC4R antagonist, MPTP block, MC4R barr agon)
COC(=O)[C@]12C[C@H](CC(=O)NCC34CC5CC(CC(C5)C3)C4)C(=O)N(Cc3ccc4c(c3)OCO4)C1=C[C@H](C(C)(C)C)O[C@@H]2C	none (no result: ATG4B inhibitor, MC4R antagonist, MPTP block, MC4R barr agon)
CC(C)N1CCCCC(NC(=O)c2ccc(F)cc2)C1=O (centres undefined)	none (no result: ATG4B inhibitor, MC4R antagonist, MPTP block, MC4R barr agon)
CCNC(=O)c1cccc(NC(=O)c2cc(C3CC3)nc3c2cnn3C(C)C)c1	none
O=c1cc(-c2ccc(O)cc2)oc2c1ccc1ccccc12	MC4R barr agon 50 | MC4R barr conf inactive | MOR DOR agonist inactive
O=C(NC(=S)NCC1CCCO1)C(c1ccccc1)c1ccccc1 (centres undefined)	MC4R barr agon 13 | MC4R barr conf inactive | MOR DOR agonist inactive
